Reference: ChEMBL document CHEMBL4371093, “Divirensols: Sesquiterpene Dimers from the Australian Termite Nest-Derived Fungus Trichoderma virens CMB-TN16” (J Nat Prod, 2019)
Activity calls are given as the source filed them. No cut-off for these calls is given here.

Key:
SW-620 = assay: Growth inhibition of human SW620 cells up to 30 uM after 48 hrs by MTT assay; format: functional, cell-based
Procedure, shortened: (§1)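 Adherent cells grown with 10% FBS, 2 mM L-glutamine and penicillin/streptomycin at 37 °C, 5% CO2. Seeded at 3000 cells/well and attached for 18 h. Compound added at a final 30 μM in 1% DMSO for 48 h. MTT then added (final 0.5 mg/mL) for 4 h, formazan dissolved in DMSO, absorbance read at 580 nm. Negative control 1% DMSO, doxorubicin positive control. Run in duplicate. IC50 versus negative control.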

Staphylococcus aureus = assay: Antibacterial activity against Staphylococcus aureus ATCC 25923 up to 30 uM after 24 hrs by spectrophotometric method; format: functional, organism-based
Procedure, shortened: (§2)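 Bacteria grown on tryptic soy agar at 37 °C for 24 h. One colony moved to tryptic soy broth and adjusted to 10^4−10^5 CFU/mL. Compound in DMSO, diluted with water to a 600 μM stock in 20% DMSO, then added to broth at a final 30 μM in 1% DMSO. Incubated 37 °C for 24 h, OD600 read. Rifampicin positive control. IC50 taken as 50% growth inhibition.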

Escherichia coli = assay: Antibacterial activity against Escherichia coli ATCC 25922 up to 30 uM after 24 hrs by spectrophotometric method; format: functional, organism-based; procedure, shortened: as §2
Bacillus spizizenii = assay: Antibacterial activity against Bacillus subtilis ATCC 6633 up to 30 uM after 24 hrs by spectrophotometric method; format: functional, organism-based; procedure, shortened: as §2
NCI-H460 = assay: Growth inhibition of human NCI-H460 cells up to 30 uM after 48 hrs by MTT assay; format: functional, cell-based; procedure, shortened: as §1
MCF7 = assay: Growth inhibition of human MCF7 cells; format: functional; settings: read-out: LD50 (the source's name)
HeLa = assay: Growth inhibition of human HeLa cells; format: functional; settings: read-out: LD50 (the source's name)
[1] = Inhibition of DNA polymerase (unknown origin); set-up: species or system Homo sapiens

Q: Which results are given for CC(C)[C@H]1CC[C@@]2(OC(=O)/C(=C/[C@H]3C4=C(CC[C@@H]3C(C)C)COC4=O)CO)COC(=O)[C@H]2[C@@H]1/C=C(\CO)C(=O)O?
A: growth inhibition (GI) (SW-620): inactive; Activity (Staphylococcus aureus): inactive; Activity (Escherichia coli): inactive; Activity (Bacillus spizizenii): inactive; growth inhibition (GI) (NCI-H460): inactive

Q: Which “growth inhibition (GI)” value (SW-620) does the source give for CC(=O)OC/C(=C\[C@H]1C=C(CO)CC[C@@H]1C(C)C)C(=O)O here?
A: Its value is “inactive”.

Q: What about the Activity (Staphylococcus aureus) of the same compound?
A: Its Activity is “inactive”.

Q: What about the Activity (Escherichia coli) of the same compound?
A: Its Activity is “inactive”.

Q: And the Activity (Bacillus spizizenii)?
A: Its Activity is “inactive”.

Q: And the “growth inhibition (GI)” value (NCI-H460)?
A: The value was “inactive”.

Q: Which “growth inhibition (GI)” value (SW-620) does the source give for CC(C)[C@H]1CC[C@@](O)(COC(=O)/C(=C/[C@H]2C=C(CO)CC[C@@H]2C(C)C)CO)[C@H]2C(=O)OCC(C(=O)O)=C[C@H]12 here?
A: Its value is “inactive”.

Q: What about the Activity (Staphylococcus aureus) of the same compound?
A: The Activity was “inactive”.

Q: What about the Activity (Escherichia coli) of the same compound?
A: The Activity was “inactive”.

Q: What about the Activity (Bacillus spizizenii) of the same compound?
A: The Activity was “inactive”.

Q: What about the “growth inhibition (GI)” value (NCI-H460) of the same compound?
A: Its value is “inactive”.

Q: Which “growth inhibition (GI)” value (SW-620) does the source give for CC(C)[C@H]1CC[C@@](O)(COC(=O)/C(=C/[C@H]2C3=C(CC[C@@H]2C(C)C)COC3=O)CO)[C@H]2C(=O)OCC(C(=O)O)=C[C@H]12 here?
A: Its value is “inactive”.

Q: And the Activity (Staphylococcus aureus)?
A: Its Activity is “inactive”.

Q: What about the Activity (Escherichia coli) of the same compound?
A: Its Activity is “inactive”.

Q: What about the Activity (Bacillus spizizenii) of the same compound?
A: The Activity was “inactive”.

Q: What about the “growth inhibition (GI)” value (NCI-H460) of the same compound?
A: The value was “inactive”.

Q: With CC(=O)OCC1=C[C@H](/C=C(\CO)C(=O)O)[C@@H](C(C)C)CC1 as the compound, how does the “growth inhibition (GI)” value (SW-620) read?
A: The value was “inactive”.

Q: And the Activity (Staphylococcus aureus)?
A: The Activity was “inactive”.

Q: What about the Activity (Escherichia coli) of the same compound?
A: The Activity was “inactive”.

Q: And the Activity (Bacillus spizizenii)?
A: The Activity was “inactive”.

Q: What about the “growth inhibition (GI)” value (NCI-H460) of the same compound?
A: Its value is “inactive”.

Q: For CC(C)[C@H]1CCC(CO)=C[C@@H]1/C=C(\CO)C(=O)O, which “growth inhibition (GI)” value (SW-620) is on record?
A: Its value is “inactive”.

Q: What about the Activity (Staphylococcus aureus) of the same compound?
A: The Activity was “inactive”.

Q: And the Activity (Escherichia coli)?
A: The Activity was “inactive”.

Q: What about the Activity (Bacillus spizizenii) of the same compound?
A: Its Activity is “inactive”.

Q: And the “growth inhibition (GI)” value (NCI-H460)?
A: The value was “inactive”.

Q: With CC(C)[C@H]1CC[C@@](O)(COC(=O)C2=C[C@H]3[C@@H](OC2)[C@H](CO)CC[C@@H]3C(C)C)[C@H]2C(=O)OCC(C(=O)O)=C[C@H]12 as the compound, how does the “growth inhibition (GI)” value (SW-620) read?
A: Its value is “inactive”.

Q: What about the Activity (Staphylococcus aureus) of the same compound?
A: Its Activity is “inactive”.

Q: What about the Activity (Escherichia coli) of the same compound?
A: The Activity was “inactive”.

Q: What about the Activity (Bacillus spizizenii) of the same compound?
A: Its Activity is “inactive”.

Q: What about the “growth inhibition (GI)” value (NCI-H460) of the same compound?
A: Its value is “inactive”.

Q: For CC(C)C1CCC(O)(COC(=O)C2=CC3C(C(C)C)CCC4(CO4)C3C(=O)OC2)C2C(=O)OCC(C(=O)O)=CC12 (stereo not drawn), which CC50 (MCF7) is on record?
A: Its CC50 is 31.6 µM.

Q: And the CC50 (HeLa)?
A: The CC50 was 33 µM.

Q: What about the IC50 [1] of the same compound?
A: The IC50 was 30.8 µM.

Q: With CC(C)[C@H]1CC[C@@](O)(COC(=O)/C(=C/[C@H]2C3=C(CC[C@@H]2C(C)C)COC3=O)CO)[C@@H](C(=O)O)[C@@H]1/C=C(\CO)C(=O)O as the compound, how does the “growth inhibition (GI)” value (SW-620) read?
A: The value was “inactive”.

Q: And the Activity (Staphylococcus aureus)?
A: The Activity was “inactive”.

Q: What about the Activity (Escherichia coli) of the same compound?
A: Its Activity is “inactive”.

Q: What about the Activity (Bacillus spizizenii) of the same compound?
A: Its Activity is “inactive”.

Q: And the “growth inhibition (GI)” value (NCI-H460)?
A: Its value is “inactive”.

Q: Which results are given for CC(C)[C@H]1CC[C@@]2(OC(=O)/C(=C/[C@H]3C=C(CO)CC[C@@H]3C(C)C)CO)COC(=O)[C@H]2[C@@H]1/C=C(\CO)C(=O)O?
A: growth inhibition (GI) (SW-620): inactive; Activity (Staphylococcus aureus): inactive; Activity (Escherichia coli): inactive; Activity (Bacillus spizizenii): inactive; growth inhibition (GI) (NCI-H460): inactive

Q: Which results are given for CC(C)[C@H]1CC[C@@](O)(COC(=O)/C(=C/[C@@H]2[C@@H](C(C)C)CC[C@@]3(O)COC(=O)[C@@H]23)CO)[C@H]2C(=O)OCC(C(=O)O)=C[C@H]12?
A: growth inhibition (GI) (SW-620): inactive; Activity (Staphylococcus aureus): inactive; Activity (Escherichia coli): inactive; Activity (Bacillus spizizenii): inactive; growth inhibition (GI) (NCI-H460): inactive
